Key:
[1] = biological target: T1, trimeric MLL1 complex (MLL1, RbBP5 and WDR5) (Homo sapiens, UniProt Q03164); assay: FL-NAH displacement FP assay, trimeric complex; format: binding; conditions: for Hill Slope: Trimeric complex, FL-NAH displacement curve
pentameric MLL1 complex [2] = biological target: T2, pentameric MLL1 complex (Homo sapiens, UniProt Q03164); assay: FL-NAH displacement FP assay, pentameric complex; format: binding; conditions: for Hill Slope: Pentameric complex, FL-NAH displacement curve
MLL1 SET domain [3] = biological target: T3, MLL1 SET domain (Homo sapiens, UniProt Q03164); assay: FL-NAH displacement FP assay, isolated SET domain; format: binding; conditions: for Hill Slope: SET Only, FL-NAH displacement curve
tetrameric MLL1 complex [4] = biological target: T4, tetrameric MLL1 complex (Homo sapiens, UniProt Q03164); assay: FL-NAH displacement FP assay, tetrameric complex; format: binding; conditions: for Hill Slope: Tetrameric complex, FL-NAH displacement curve
In short: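 The tetrameric MLL1 complex was diluted to its own Kd (probe) concentration. It was then incubated 30 min at ambient temperature with 50 nM fluorescein-azaadenosylhomocysteine probe and increasing concentrations of test compound. Buffer was 20 mM Tris pH 8.0, 0.01% Triton X-100, 5 mM DTT. FP was read at ex 485/em 528 nm, in mP. Kdisp and Hill coefficient came from nonlinear least-squares sigmoidal fit. Mean ± SD, ≥3 independent experiments.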

[5] = biological target: T1, trimeric MLL1 complex (MLL1, RbBP5 and WDR5); assay: FL-NAH fluorescence polarization saturation binding, trimeric complex
pentameric MLL1 complex [6] = biological target: T2, pentameric MLL1 complex; assay: FL-NAH fluorescence polarization saturation binding, pentameric complex
MLL1 SET domain [7] = biological target: T3, MLL1 SET domain; assay: saturation-transfer difference; format: binding; conditions: Supplementary Figure 2
MLL1 SET domain [8] = biological target: T3, MLL1 SET domain; assay: differential static light scattering; format: binding; conditions: Supplementary Figure 3
MLL1 SET domain [9] = biological target: T3, MLL1 SET domain; assay: FL-NAH fluorescence polarization saturation binding, isolated SET domain; conditions: SET Only
In short: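 The isolated MLL1 SET domain was titrated in increasing concentrations against 50 nM fluorescein-azaadenosylhomocysteine probe. Buffer was 20 mM Tris pH 8.0, 0.01% Triton X-100, 5 mM DTT. Incubation was 30 min at ambient temperature. FP was read at ex 485/em 528 nm. Kd and ΔFPmax came from nonlinear least-squares single-site saturation fit of ΔFP. Mean ± SD, three independent experiments.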

tetrameric MLL1 complex [10] = biological target: T4, tetrameric MLL1 complex; assay: FL-NAH fluorescence polarization saturation binding, tetrameric complex
[11] = polarization expressed in mP (methods)

T3 sequence (Q03164 3829-3945 limits assumed): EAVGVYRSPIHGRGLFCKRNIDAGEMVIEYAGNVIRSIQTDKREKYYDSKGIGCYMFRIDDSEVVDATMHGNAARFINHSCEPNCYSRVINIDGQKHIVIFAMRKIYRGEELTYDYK
T4 sequence (Q03164 3829-3945): as the sequence (Q03164 3829-3945 limits assumed) above
T4 sequence (Q15291 whole entry, further chain): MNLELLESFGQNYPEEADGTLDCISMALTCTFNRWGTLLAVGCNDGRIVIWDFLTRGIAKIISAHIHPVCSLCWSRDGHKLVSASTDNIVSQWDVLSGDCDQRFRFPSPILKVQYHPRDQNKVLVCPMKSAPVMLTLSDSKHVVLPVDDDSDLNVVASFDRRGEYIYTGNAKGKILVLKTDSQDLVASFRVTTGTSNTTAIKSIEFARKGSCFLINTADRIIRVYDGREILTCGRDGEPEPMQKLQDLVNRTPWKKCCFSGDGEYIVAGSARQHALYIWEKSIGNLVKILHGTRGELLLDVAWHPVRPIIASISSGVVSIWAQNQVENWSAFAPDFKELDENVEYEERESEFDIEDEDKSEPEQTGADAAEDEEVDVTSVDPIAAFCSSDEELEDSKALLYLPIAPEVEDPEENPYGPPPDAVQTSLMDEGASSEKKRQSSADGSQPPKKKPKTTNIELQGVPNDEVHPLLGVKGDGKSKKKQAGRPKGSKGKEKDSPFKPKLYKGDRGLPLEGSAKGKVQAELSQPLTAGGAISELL
T4 sequence (Q9UBL3 whole entry, further chain): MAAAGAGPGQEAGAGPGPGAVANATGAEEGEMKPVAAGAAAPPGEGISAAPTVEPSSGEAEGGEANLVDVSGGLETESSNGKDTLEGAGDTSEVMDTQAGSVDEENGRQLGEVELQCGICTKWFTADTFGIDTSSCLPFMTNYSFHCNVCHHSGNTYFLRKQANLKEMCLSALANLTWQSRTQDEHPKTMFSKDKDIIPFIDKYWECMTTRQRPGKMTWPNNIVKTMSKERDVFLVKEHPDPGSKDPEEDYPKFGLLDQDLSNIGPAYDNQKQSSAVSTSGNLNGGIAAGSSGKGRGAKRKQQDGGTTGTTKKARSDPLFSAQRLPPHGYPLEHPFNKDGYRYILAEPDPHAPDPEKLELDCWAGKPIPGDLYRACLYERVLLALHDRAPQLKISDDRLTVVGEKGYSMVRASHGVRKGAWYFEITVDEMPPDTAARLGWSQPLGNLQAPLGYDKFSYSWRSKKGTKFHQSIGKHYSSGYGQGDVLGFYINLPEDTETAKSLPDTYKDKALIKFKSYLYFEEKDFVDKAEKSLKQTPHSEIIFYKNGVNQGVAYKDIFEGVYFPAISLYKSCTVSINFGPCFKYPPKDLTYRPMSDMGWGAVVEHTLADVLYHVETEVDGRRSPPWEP

IC50 [1] [µM]	Hill Slope [1]	IC50 (pentameric MLL1 complex [2]) [µM]	Hill Slope (pentameric MLL1 complex [2])	IC50 (MLL1 SET domain [3]) [µM]	Hill Slope (MLL1 SET domain [3])	IC50 (tetrameric MLL1 complex [4]) [µM]	Hill Slope (tetrameric MLL1 complex [4])	increase in potency of FL-NAH displacement, pentameric complex relative to the isolated SET domain (pentameric MLL1 complex [2]; pentameric vs isolated SET domain) [fold]	SMILES	Kd ([5]; 50 nM FL-NAH, FP after 30 min) [µM]	ΔFPmax [5, 11]	Kd (pentameric MLL1 complex [6]; 50 nM FL-NAH, FP after 30 min) [µM]	ΔFPmax (pentameric MLL1 complex [6]; [11])	binding to MLL1 SET domain alone by STD NMR (MLL1 SET domain [7])	binding to MLL1 SET domain alone by differential static light scattering (MLL1 SET domain [8])	Kd (MLL1 SET domain [9]; 50 nM FL-NAH, FP after 30 min) [µM]	ΔFPmax (MLL1 SET domain [9]; [11])	Kd (tetrameric MLL1 complex [10]; 50 nM FL-NAH, FP after 30 min) [µM]	ΔFPmax (tetrameric MLL1 complex [10]; [11])
7 ± 1	−1.6 ± 0.4	1 ± 0.2	−1.6 ± 0.3	14 ± 2	−1.2 ± 0.1	1 ± 0.1	−1.7 ± 0.2	–	C[S+](CC[C@H](N)C(=O)[O-])C[C@H]1O[C@@H](n2cnc3c(N)ncnc32)[C@H](O)[C@@H]1O (stereo partly shown) [SAM, S-adenosylmethionine]	–	–	–	–	–	–	–	–	–	–
10 ± 2.5	−1.1 ± 0.3	0.5 ± 0.1	−1.1 ± 0.3	9 ± 0.2	−0.9 ± 0.1	2 ± 0.2	−1.2 ± 0.1	–	Nc1ncnc2c1ncn2[C@@H]1O[C@H](C[C@@H](N)CC[C@H](N)C(=O)O)[C@@H](O)[C@H]1O [Sinefungin, sinefungin]	–	–	–	–	–	–	–	–	–	–
–	−1.5 ± 0.3	–	−1.4 ± 0.3	–	−0.9 ± 0.2	–	−1.9 ± 0.1	20	Nc1ncnc2c1ncn2[C@@H]1O[C@H](CSCC[C@H](N)C(=O)O)[C@@H](O)[C@H]1O [SAH]	–	–	–	–	–	–	–	–	–	–
–	–	–	–	–	–	–	–	–	Nc1ncnc2c1ncn2[C@@H]1O[C@H](CN(CC[C@H](N)C(=O)O)Cc2cn(CCNC(=O)c3ccc4c(c3)C(=O)OC43c4ccc(O)cc4Oc4cc(O)ccc43)nn2)[C@@H](O)[C@H]1O [FL-NAH, fluorescein linked with N-adenosylhomocysteine]	7 ± 3	260 ± 40	0.2 ± 0.03	270 ± 20	confirmed	confirmed	1 ± 0.1	240 ± 3	1.4 ± 0.4	300 ± 30
